Assay outcomes deposited in PubChem by several laboratories.
Only a selection was taken, and hits are over-represented in it overall.
VLA-4 inh: inhibition in a human VLA-4 binding assay; P13612; hit rate 0.2% among 330,000; VLA-4 expressing cells, ligand binding flow cytometry; AID 2557; inhibition, % (about 7 µM as worked out from the volumes in the protocol); in the data active means inhibition above about 50%
B2AR ag: activates human beta-2 adrenergic receptor causing internalization; P07550; Am2.2-beta2AR cells, FAP receptor internalization, flow cytometry; response, % (test concentration not listed); hit rate 0.43% among 340,000;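 active means response above a set limit, near 3 SD of response in nonfluorescent compounds, cut at about 42% in these data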
XBP1 UPR activ: activators of adaptive arm of unfolded protein response (XBP1); hit rate 0.33% among 330,000; AID 463104; activation, % at 20 µM; CHO-XBP1 luciferase reporter, IRE1-XBP1 UPR activation, luminescence; percent of tunicamycin response, DMSO as zero;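 active means versus positive control, 20 µM dose yields 30% or more activation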;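 further: 100% = tunicamycin at 10 µg/mL and 0% = DMSO only wells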
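Material – CHO cell line with stable XBP1 luciferase reporter · Buffer or medium – F12 plus 10% FBS · Compound – single point, 20 µM final compound, 1% DMSO · Schedule – 16-18 h cell attachment at 37 °C, then 6 h compound exposure · Signal – Steady-Glo luminescence read · Benchmarks – high control tunicamycin 10 µg/mL final, low control DMSO vehicle only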
CHOP inhibitor: inhibitors of CHOP induction in ER stress response; CHO-K1 CHOP-promoter luciferase, tunicamycin-induced, 15-18 h; inhibition, % at 10 µM; hit rate 3.8% among 220,000;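 active means compounds that reduced the stress-induced luciferase reporter signal by more than about 70% of percent inhibition, limit read from the data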;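 further: 0% = tunicamycin plus vehicle and 100% = wells without tunicamycin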
UPR CHOP act: activators of apoptotic arm of unfolded protein response (CHOP) | activation, % at 10 µM | hit rate 0.34% among 330,000 | CHO-CHOP luciferase reporter, UPR activation, luminescence; percent of tunicamycin response over DMSO baseline | AID 449763;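 active means at 10 µM dose, activation of 40% or more, normalized to positive control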;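 further: 100% = tunicamycin at 10 µg/mL and 0% = DMSO alone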
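Assay system: CHO cells with stable CHOP pathway luciferase reporter; Buffer or medium: F12 plus 10% serum; Times: 16-18 h cell attachment, then 6 h compound exposure, 37 °C; Signal: luciferase luminescence; Read-out basis: percent activation relative to tunicamycin control; Control set: tunicamycin high control, DMSO low control.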
* = called active by the depositor; . = no result given.

SMILES | VLA-4 inh | B2AR ag | XBP1 UPR activ | CHOP inhibitor | UPR CHOP act
O=C(c1ccccc1Cl)N1CCN(C(=O)C2CCCO2)CC1 (centres undefined) | . | -6.4 | 0.3 | . | 1.2
CCOC(=O)C1(CCOc2ccccc2)CCN(Cc2cccc(OC)c2OC)CC1 | 9.5 | -1.9 | -3.1 | . | -1.0
COC(=O)Cn1c(=O)c2c(nc3n2CCCN3CCc2ccc(OC)c(OC)c2)n(C)c1=O | 4.2 | 7.4 | -2.4 | . | 1.0
Clc1ccc(CSc2nnc(CNc3cccc(Cl)c3)o2)cc1 | -1.9 | -1.9 | -1.2 | 93.1* | -2.8
CCOC(=O)Cc1csc(SCC(=O)NC2CCC(C)CC2)n1 (centres undefined) | 12.5 | 12.8 | 1.2 | . | -1.1
Clc1cccc(N/N=C/c2ccc(N3CCOCC3)s2)c1 | 14.3 | -0.2 | -2.8 | 14.4 | 5.1
Cc1nc(N(C)C)c2sc(=S)n(C)c2n1 | 12.8 | 2.0 | 2.6 | 14.2 | 0.0
CC(=O)Nc1ccc(NC(=O)c2ccccc2N(C)S(=O)(=O)c2ccccc2)cc1 | 4.3 | -8.3 | -4.5 | . | -2.3
COc1ccc(OCC(=O)Nc2ccc(S(=O)(=O)N3CCCCCC3)cc2)cc1 | 24.4 | 9.5 | -3.1 | 6.3 | 1.2
COc1ccccc1NC(=O)COC(=O)C1C2CC3OC(=O)C1C3C2 (centres undefined) | 4.6 | 6.0 | -0.5 | . | -0.9
COc1cc(C(=O)N2CCN(C)C(C)C2)ccc1OC1CCN(C(C)=O)CC1 (centres undefined) | 4.4 | -1.5 | -1.8 | . | 2.6
CCOC(=O)C1CCCN(S(=O)(=O)CCNC(=O)c2ccc(F)cc2)C1 (centres undefined) | -3.2 | 7.5 | 0.2 | . | 2.6
CCOC(=O)CSc1nc2sc(C)c(C)c2c(=O)[nH]1 | 3.0 | 4.8 | 0.0 | 26.2 | -1.4
Cc1ccc(NC(=O)C(OC(=O)c2cnc(C)cn2)c2ccccc2)c([N+](=O)[O-])c1 (centres undefined) | 9.4 | -6.5 | -2.5 | . | -1.6
C=CCc1cc(C=O)cc(OC)c1OCc1c(Cl)cccc1Cl | 5.7 | 12.6 | -0.7 | 73.0* | 1.8
Cc1ccc(N=C2SCCCN2C(=O)c2ccco2)cc1Cl | -5.2 | -1.7 | -1.0 | 80.1* | 1.1
COc1ccc(CNc2nc3c(c(C(F)(F)F)n2)CCCCC3)cc1 | . | . | . | 90.1* | .
Cc1ccc(-c2cc(C(F)F)nc(NCc3cccs3)n2)cc1 | 3.8 | -5.3 | -2.5 | 90.7* | 0.7
CN(c1ccc(C(=O)N2CCCCC2)cc1)S(C)(=O)=O | 14.0 | 8.3 | -3.5 | 79.1* | -2.2
Cc1ccc(C)c(S(=O)(=O)N2CCN(C(=O)CN3C(=O)NC(C)(C)C3=O)CC2)c1 | -11.6 | -3.2 | -0.5 | . | 0.8
CC(C)CCNS(=O)(=O)c1cc2c3c(c1)CCN3C(=O)CC2 | 13.5 | -0.8 | -4.5 | . | -0.5
CCOC(=O)Cc1csc(NC(=O)CSc2nnc(-c3ccc(F)cc3)o2)n1 | -0.1 | -10.2 | -2.6 | 78.2* | -1.5
O=C(N/N=C/c1cc([N+](=O)[O-])ccc1O)c1ccc(COc2ccc3c(c2)CCC3)o1 | 21.5 | 2.5 | 32.7* | . | 20.9
O=C(NC1=NCCS1)c1ccc(N2CCCC2=O)cc1 | 6.5 | 47.7* | 3.7 | 3.3 | 1.7
CC1CC2(CCCCC2)Nc2ccc3ccccc3c21 (centres undefined) | -4.4 | 5.2 | 3.8 | -22.7 | -1.9
SMILES | VLA-4 inh | B2AR ag | XBP1 UPR activ | CHOP inhibitor | UPR CHOP act
Cc1ccc2[nH]c(=O)c(-c3nc4cc(C)ccn4c3NCc3ccco3)cc2c1 | 19.1 | 1.0 | -0.8 | 92.7* | 3.3
CCOc1ccc(NC(=O)CC2C(=O)N(C)C(=S)N2CCCc2ccccc2)cc1 (centres undefined) | 0.0 | 16.7 | 0.2 | 26.7 | 0.1
CN(C1CCCCC1)S(=O)(=O)c1cc2c(cc1Cl)NC(=O)CO2 | -9.0 | 13.6 | -2.6 | . | -2.0
Cc1ccc(C(=O)Nc2ccc(S(=O)(=O)N3CCCC3)cc2)o1 | 28.6 | 2.1 | -1.7 | . | -1.7
O=C(CSc1nnc(COc2ccccc2Cl)o1)NC(=O)NC1CCCC1 | -2.0 | 2.1 | -0.3 | 79.4* | 1.6
COc1ccc2c(c1)-c1c(sn(-c3ccc(OC)c(OC)c3)c1=S)C(C)(C)N2 | -2.3 | 5.3 | 2.7 | 79.5* | 2.9
COc1ccccc1N1CCN(Cc2ccc(OC)c(OC)c2OC)CC1 | -0.4 | 0.4 | -2.6 | 10.1 | -0.8
O=C(Nc1ccc2nc(N3CCOCC3)sc2c1)c1ccc(F)cc1 | -8.6 | -0.9 | -1.1 | . | 4.8
O=S(=O)(c1ccccc1)N1CCCc2ccccc21 | 13.6 | . | -2.5 | . | 2.1
CCOc1ccccc1Nc1nc(-c2sc(NC(=O)c3cccc(Cl)c3)nc2C)cs1 | 23.1 | 2.4 | 2.7 | 76.1* | -0.7
COc1cc(/C=N/N=C(N)N)ccc1OCc1ccc(Cl)cc1 | 8.3 | 37.9 | 11.9 | 78.1* | -0.1
Cc1ccc2c(c1)-c1ncc(C(=O)c3cc(Br)ccc3O)cc1CO2 | 7.8 | . | 0.3 | 47.0 | 0.7
Cc1ccc(S(=O)(=O)N2C(=O)CCC2C(=O)N2CCCCC2)cc1 (centres undefined) | 7.0 | 5.9 | -3.3 | . | -0.2
CCOC(=O)n1c(=O)n(Cc2ccc(Cl)c(Cl)c2)c2ccccc21 | -0.4 | -6.8 | -2.0 | 81.3* | 0.2
COc1ccccc1Nc1nc(-c2sc(NC(=O)c3ccc([N+](=O)[O-])cc3)nc2C)cs1 | 11.6 | . | 32.0* | 41.4 | 3.2
O=S(=O)(CCN1CCN(c2ccccc2O)CC1)c1cc(Cl)ccc1Cl | . | -7.6 | -0.2 | . | 2.8
Cc1cc(=O)oc(C)c1C(=O)OCC(=O)c1ccc2ccccc2c1 | -6.2 | 1.9 | -3.0 | 70.9* | -0.7
COc1cccc(C(=O)N/N=c2\sc3ccccc3n2C)c1 | 37.4 | -4.7 | -1.0 | 5.4 | 1.0
COc1ccc(C(=O)/C=C2/C(=O)Nc3ccccc32)cc1OC | 5.3 | -19.6 | -2.1 | . | 47.7*
COc1ccc(-c2noc(CNC(=O)CCN3C(=O)[C@H]4CC=CC[C@H]4C3=O)n2)cc1 | 30.5 | 6.0 | -5.4 | . | -0.8
c1ccc(-c2ccc(-c3nc(-c4ccccn4)no3)cc2)cc1 | 13.0 | -10.4 | -9.4 | 105.2* | -9.3
CCN1C(=O)CSC1=Nc1cccc(C(=O)O)c1 | 9.3 | 2.0 | 0.8 | . | -1.0
CCOc1ccc2nc(NC(=O)C3CCCN(S(=O)(=O)c4c(C)noc4C)C3)sc2c1 (centres undefined) | -4.9 | 9.0 | 2.6 | -21.2 | 1.1
O=C(Cn1nnc(-c2ccc(Cl)cc2)n1)NCC1CCCCC1 | 7.0 | -0.6 | 1.4 | 90.1* | 0.9
N#Cc1c(Nc2ccc(F)cc2)sc(C(=O)c2ccc(F)cc2)c1N | 19.1 | -4.1 | 3.9 | 75.5* | -0.8
